Reference: ChEMBL document CHEMBL1130135, “Use of conformationally restricted benzamidines as arginine surrogates in the design of platelet GPIIb-IIIa receptor antagonists” (J Med Chem, 1997)
pIC50: −log10 of the molar value.

Legend:
Format in all cases: protein-complex assay
[1] = molecular target: T1, Integrin alpha-IIb/beta-3 (Homo sapiens, UniProt P05106+P08514); assay: Antagonism of fibrinogen binding to a purified human fibrinogen receptor preparation.
Method in brief: (§1)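 ELISA on purified human platelet GPIIb-IIIa with biotinylated fibrinogen as the ligand. Bound fibrinogen was detected with alkaline phosphatase-labeled goat anti-biotin and p-nitrophenyl phosphate substrate. Some runs added BSA at 4.5% (w/v) as a stand-in for plasma albumin.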

Integrin alpha-V/beta-3 = Integrin alpha-V/beta-3 (Homo sapiens, UniProt P05106+P06756); assay: Inhibition of adhesive protein binding to alphaV-beta3 vitronectin receptor using ELISA
Chain of Integrin alpha-V/beta-3 (P05106 27-788 limits assumed): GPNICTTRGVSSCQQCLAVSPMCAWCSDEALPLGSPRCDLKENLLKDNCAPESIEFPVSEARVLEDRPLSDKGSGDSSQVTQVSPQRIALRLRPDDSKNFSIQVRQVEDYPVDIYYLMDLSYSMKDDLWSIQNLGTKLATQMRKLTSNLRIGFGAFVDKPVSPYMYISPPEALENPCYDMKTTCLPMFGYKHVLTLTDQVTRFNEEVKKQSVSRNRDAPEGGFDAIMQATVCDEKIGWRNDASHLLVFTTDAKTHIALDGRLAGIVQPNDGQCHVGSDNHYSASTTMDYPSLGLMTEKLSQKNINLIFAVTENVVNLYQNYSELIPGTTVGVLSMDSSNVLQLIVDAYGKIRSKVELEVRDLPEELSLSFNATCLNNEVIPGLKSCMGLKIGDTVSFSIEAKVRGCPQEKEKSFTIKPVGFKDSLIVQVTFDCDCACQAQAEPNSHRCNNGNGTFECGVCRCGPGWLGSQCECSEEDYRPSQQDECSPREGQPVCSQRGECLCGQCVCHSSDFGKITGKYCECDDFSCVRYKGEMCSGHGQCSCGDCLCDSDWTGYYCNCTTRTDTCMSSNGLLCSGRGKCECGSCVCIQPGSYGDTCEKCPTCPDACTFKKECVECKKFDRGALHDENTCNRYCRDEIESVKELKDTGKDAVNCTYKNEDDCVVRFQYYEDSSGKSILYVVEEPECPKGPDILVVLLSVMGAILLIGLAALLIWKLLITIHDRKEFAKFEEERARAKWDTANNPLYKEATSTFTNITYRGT
Chain of Integrin alpha-V/beta-3 (P06756 31-889 limits assumed): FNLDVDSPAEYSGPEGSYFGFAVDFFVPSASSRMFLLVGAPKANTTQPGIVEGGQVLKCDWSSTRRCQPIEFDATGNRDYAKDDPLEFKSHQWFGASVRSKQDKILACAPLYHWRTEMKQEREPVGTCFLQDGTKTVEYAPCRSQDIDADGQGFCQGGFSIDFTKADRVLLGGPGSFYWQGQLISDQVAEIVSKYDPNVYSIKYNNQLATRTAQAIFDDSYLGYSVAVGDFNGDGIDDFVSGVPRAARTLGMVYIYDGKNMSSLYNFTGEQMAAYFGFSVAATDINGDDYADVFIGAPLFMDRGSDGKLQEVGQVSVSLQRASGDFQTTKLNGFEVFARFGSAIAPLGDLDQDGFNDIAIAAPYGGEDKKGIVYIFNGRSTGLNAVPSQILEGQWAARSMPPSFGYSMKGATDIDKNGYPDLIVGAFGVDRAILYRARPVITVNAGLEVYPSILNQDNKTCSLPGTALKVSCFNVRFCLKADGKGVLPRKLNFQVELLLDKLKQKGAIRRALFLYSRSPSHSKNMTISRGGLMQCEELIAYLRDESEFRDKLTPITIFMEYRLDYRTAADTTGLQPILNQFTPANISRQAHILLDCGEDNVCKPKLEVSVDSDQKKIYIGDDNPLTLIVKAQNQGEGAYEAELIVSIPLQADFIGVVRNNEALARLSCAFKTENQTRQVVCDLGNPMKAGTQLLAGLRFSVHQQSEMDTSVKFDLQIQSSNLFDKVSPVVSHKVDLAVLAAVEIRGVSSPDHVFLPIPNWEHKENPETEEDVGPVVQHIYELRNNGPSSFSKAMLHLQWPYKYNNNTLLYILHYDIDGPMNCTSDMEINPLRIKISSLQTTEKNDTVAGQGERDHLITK
Chain of Integrin alpha-V/beta-3 (P06756 891-1048 limits assumed): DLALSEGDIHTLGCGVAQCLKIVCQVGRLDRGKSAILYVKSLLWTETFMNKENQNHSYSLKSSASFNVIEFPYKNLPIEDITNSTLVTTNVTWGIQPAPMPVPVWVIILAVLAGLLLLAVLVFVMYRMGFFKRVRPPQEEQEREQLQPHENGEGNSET
Method in brief: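 Vitronectin receptor ELISA on purified human placenta αvβ3 with biotinylated vitronectin as the ligand. Detection used alkaline phosphatase-labeled goat anti-biotin and p-nitrophenol phosphate. Compounds were tested up to 100 μM.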

[2] = molecular target: T1, Integrin alpha-IIb/beta-3; assay: Inhibition of fibrinogen binding to purified Fibrinogen Receptor preparation in enzyme-linked immunosorbent assay (ELISA); method in brief: as §1

T1 sequence (P05106 27-788 limits assumed): as the sequence (P05106 27-788 limits assumed) above
T1 sequence (P08514 32-887 limits assumed): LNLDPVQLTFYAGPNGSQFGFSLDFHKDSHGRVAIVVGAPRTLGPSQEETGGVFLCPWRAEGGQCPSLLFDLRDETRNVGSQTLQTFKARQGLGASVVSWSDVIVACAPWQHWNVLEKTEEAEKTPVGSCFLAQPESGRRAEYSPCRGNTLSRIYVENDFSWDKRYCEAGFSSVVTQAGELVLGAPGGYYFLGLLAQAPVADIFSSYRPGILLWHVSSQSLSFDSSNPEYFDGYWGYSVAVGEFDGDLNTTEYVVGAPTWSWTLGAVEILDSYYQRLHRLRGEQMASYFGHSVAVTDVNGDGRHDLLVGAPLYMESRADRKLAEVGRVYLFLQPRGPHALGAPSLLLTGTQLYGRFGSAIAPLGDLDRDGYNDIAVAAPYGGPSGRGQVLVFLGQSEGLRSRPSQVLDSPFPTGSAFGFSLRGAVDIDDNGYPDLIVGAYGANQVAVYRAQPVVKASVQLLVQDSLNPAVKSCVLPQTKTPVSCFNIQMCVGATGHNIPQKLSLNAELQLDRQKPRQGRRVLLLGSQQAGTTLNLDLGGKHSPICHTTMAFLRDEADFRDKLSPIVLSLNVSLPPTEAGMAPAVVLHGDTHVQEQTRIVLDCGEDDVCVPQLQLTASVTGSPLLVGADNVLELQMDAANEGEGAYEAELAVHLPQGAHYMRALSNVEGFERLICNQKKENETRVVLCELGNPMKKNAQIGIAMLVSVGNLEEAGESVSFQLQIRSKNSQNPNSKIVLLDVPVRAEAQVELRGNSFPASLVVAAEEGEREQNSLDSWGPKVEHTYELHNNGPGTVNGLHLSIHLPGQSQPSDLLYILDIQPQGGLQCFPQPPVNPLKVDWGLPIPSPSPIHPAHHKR
T1 sequence (P08514 891-1039 limits assumed): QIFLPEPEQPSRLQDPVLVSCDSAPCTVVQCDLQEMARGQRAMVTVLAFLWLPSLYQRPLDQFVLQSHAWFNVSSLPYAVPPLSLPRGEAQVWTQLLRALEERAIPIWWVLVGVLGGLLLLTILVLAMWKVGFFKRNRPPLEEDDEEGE

Row | SMILES | pIC50 [1] | also measured
1 | N=C(N)c1ccc2sc(C(=O)NCCCCCCC(=O)O)cc2c1 | 6.07 | 
2 | N=C(N)c1ccc2c(C(=O)NCCCCCCC(=O)O)c[nH]c2c1 |  | pIC50 (Integrin alpha-V/beta-3): < 4.00
3 | N=C(N)c1ccc2[nH]c(C(=O)NCC(=O)NCCCC(=O)O)cc2c1 | 5.00 | 
4 | CCC(CCCCCNC(=O)c1cc2cc(C(=N)N)ccc2[nH]1)C(=O)O (stereo not drawn) | 4.57 | 
5 | N=C(N)c1ccc(OCC(=O)NCCCCCCC(=O)O)cc1 | 5.96 | 
6 | N=C(N)c1ccc2oc(C(=O)NCCCCCCCC(=O)O)cc2c1 |  | pIC50 [2]: 5.48
7 | N=C(N)c1ccc2[nH]c(C(=O)NCCC(=O)NCCC(=O)O)cc2c1 | 6.12 | 
8 | N=C(N)c1ccc2[nH]c(C(=O)NCc3ccc(CCC(=O)O)cc3)cc2c1 | 5.40 | 
9 | N=C(N)c1ccc2oc(C(=O)NCCCCCCC(=O)O)cc2c1 |  | pIC50 (Integrin alpha-V/beta-3): < 4.00
10 | CCC(CCCCNC(=O)c1cc2cc(C(=N)N)ccc2[nH]1)CC(=O)O (stereo not drawn) | 6.36 | 
11 | Cc1c(C(=O)NCCCCCCC(=O)O)[nH]c2ccc(C(=N)N)cc12 | 5.77 | 
12 | CC(CCCCNC(=O)c1cc2cc(C(=N)N)ccc2[nH]1)CC(=O)O (stereo not drawn) | 6.51 | 
13 | N=C(N)c1ccc2[nH]c(C(=O)NCCCC(=O)NCC(=O)O)cc2c1 | 5.13 | 

Continued, in another order:

Row | pIC50 [1] | SMILES | also measured
14 | 6.10 | CCCCC(CCCCNC(=O)c1cc2cc(C(=N)N)ccc2[nH]1)CC(=O)O (stereo not drawn) | 
15 | 5.54 | Cn1c(C(=O)NCCCCCCC(=O)O)cc2cc(C(=N)N)ccc21 | 
16 | 6.34 | N=C(N)c1ccc2[nH]c(C(=O)NCCCCC(CC(=O)O)c3ccccc3)cc2c1 (stereo not drawn) | 
17 | 5.16 | CC(CCCCCNC(=O)c1cc2cc(C(=N)N)ccc2[nH]1)C(=O)O (stereo not drawn) | 
18 | 5.64 | N=C(N)c1ccc2oc(C(=O)NCCCCCC(=O)O)cc2c1 | 
19 | 6.47 | CN(CCCCCCC(=O)O)C(=O)c1cc2cc(C(=N)N)ccc2[nH]1 | 
20 | 6.23 | CCCCCCC(CCCCNC(=O)c1cc2cc(C(=N)N)ccc2[nH]1)CC(=O)O (stereo not drawn) | 
21 | 7.70 | N=C(N)c1ccc2c(C(=O)NCCCCCCC(=O)O)[nH]nc2c1 | pIC50 (Integrin alpha-V/beta-3): < 4.00
22 | 5.96 | N=C(N)c1ccc2cc(C(=O)NCCCCCCC(=O)O)oc2c1 | 
